ChEMBL document CHEMBL3124904, “Second-generation derivatives of the eukaryotic translation initiation inhibitor pateamine A targeting eIF4A as potential anticancer agents” (Bioorg Med Chem, 2014)
Calls of active or inactive are those of the source. The calls are words filed in the database; no cut-off is given here.

Assays:
Jurkat [1] = experiment: Immunosuppressive activity in human Jurkat T cells assessed as inhibition of IL-2 transcription; assay type: functional, cell-based
Jurkat [2] = experiment: Antiproliferative activity against human Jurkat T cells up to 10^4 nM after 72 hrs by MTT assay; assay type: functional, cell-based
Summary of the method: (§1)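 HeLa and SK-MEL2 grown in DMEM, Jurkat in RPMI 1640, each with 10% FBS and penicillin-streptomycin, at 37 °C and 5% CO2. Adherent cells seeded at 2000/well and left to recover overnight; Jurkat seeded at 5000/well with no recovery. Compound added in DMSO (0.1% final), then 72 h incubation and MTT readout.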

SK-MEL-2 [3] = experiment: Antiproliferative activity against human SK-MEL-2 cells up to 10^4 nM after 72 hrs by MTT assay in presence of 10% FBS; assay type: functional, cell-based; summary of the method: as §1
HeLa [4] = experiment: Antiproliferative activity against human HeLa cells up to 500 nM after 72 hrs by MTT assay; assay type: functional, cell-based; summary of the method: as §1
Oryctolagus cuniculus [5] = organism: Oryctolagus cuniculus; experiment: Inhibition of cap-independent HCV-IRES-induced translation in rabbit reticulocyte lysate at 500 nM after 1.5 hrs by luciferase reporter gene assay; assay type: functional
Summary of the method: (§2)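 Capped bicistronic reporter mRNA: cap-dependent firefly luciferase first cistron, HCV IRES-driven Renilla second cistron. Transcribed in vitro with SP6 from the BamHI-linearised plasmid. 200 ng RNA translated in rabbit reticulocyte lysate with 70 mM KCl, 2 mM DTT, RNasin and compound in DMSO (5% v/v final), 30 °C for 1.5 h. Dual luciferase readout. Duplicates, 4 independent assays, mean IC50 by curve fit.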

Oryctolagus cuniculus [6] = organism: Oryctolagus cuniculus; experiment: Binding affinity to eIF4A1/2 in rabbit reticulocyte lysate assessed as inhibition of cap-dependent translation up to 500 nM after 1.5 hrs by dual luciferase reporter gene assay; summary of the method: as §2
Oryctolagus cuniculus [7] = organism: Oryctolagus cuniculus; experiment: Binding affinity to eIF4A1/2 in rabbit reticulocyte lysate assessed as cap-dependent translation at 500 nM after 1.5 hrs by dual luciferase reporter gene assay relative to control
Summary of the method: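 Rabbit reticulocyte lysate translating the cap-dependent/HCV IRES dual-luciferase mRNA, with compound at 500 nM in DMSO (5% v/v final), 30 °C for 1.5 h. Cap-dependent luciferase expressed as % translation relative to DMSO control.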

[8] = Binding affinity to eIF4A1/2 in rabbit reticulocyte lysate assessed as inhibition of cap-dependent translation after 1.5 hrs by dual luciferase reporter gene assay; set-up: species or system Oryctolagus cuniculus; summary of the method: as §2
[9] = Antiproliferative activity against human Jurkat T cells after 72 hrs by MTT assay; assay type: functional, cell-based; summary of the method: as §1
SK-MEL-2 [10] = experiment: Antiproliferative activity against human SK-MEL-2 cells after 72 hrs by MTT assay in presence of 10% FBS; assay type: functional, cell-based; conditions: SK-MEL-2, 72 h; summary of the method: as §1
HeLa [11] = experiment: Antiproliferative activity against human HeLa cells after 72 hrs by MTT assay; assay type: functional, cell-based; summary of the method: as §1
[12] = Half life in RPMI media at 10 uM by HPLC analysis; assay type: physicochemical
Summary of the method: (§3)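 Compound added from DMSO stock to pre-heated RPMI 1640 (1.8 mL) plus 0.2 mL human AB male serum or FBS, or to 2 mL RPMI alone, at final 1 or 10 μM. Samples analysed by HPLC at pH 9.5 (formic acid/ammonia in acetonitrile/water), with conversion taken from the substrate/internal standard peak ratio. Run in triplicate; half-lives ± SD.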

[13] = Half life in RPMI media at 10 uM by HPLC analysis in presence of fetal bovine serum; assay type: ADME; conditions: cattle; summary of the method: as §3
[14] = Half life in RPMI media at 10 uM by HPLC analysis in presence of human blood serum; assay type: ADME; summary of the method: as §3
[15] = Selectivity ratio of IC50 for MEF to IC50 for human Jurkat T cells; assay type: cell-based; conditions: mouse (MEF) and human (Jurkat T cells), read-out: Ratio IC50
[16] = Selectivity ratio of IC50 for MEF to IC50 for human SK-MEL-2 cells; assay type: cell-based; conditions: mouse (MEF) and human (SK-MEL-2 cells), MEF and SK-MEL-2 cells; read-out: Ratio IC50
MEF = experiment: Antiproliferative activity against MEF after 72 hrs by MTT assay; assay type: cell-based; conditions: Mus musculus
[17] = Selectivity ratio of IC50 for MEF to IC50 for human HeLa cells; assay type: cell-based; conditions: mouse (MEF) and human (HeLa cells), read-out: Ratio IC50
SK-MEL-2 [18] = experiment: Antiproliferative activity against human SK-MEL-2 cells after 72 hrs by MTT assay in presence of 5% FBS; assay type: functional, cell-based; conditions: SK-MEL-2, 72 h
Summary of the method: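 SK-MEL2 grown with reduced serum (5% FBS) to slow proliferation. Compounds added in DMSO (0.1% final), followed by a 72 h MTT proliferation assay.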

[19] = Dissociation constant, pKa of the compound; assay type: physicochemical
SK-MEL-2 [20] = experiment: Selectivity ratio of IC50 for human SK-MEL-2 cells in presence of 10% FBS to IC50 for human SK-MEL-2 cells in presence of 5% FBS; assay type: functional
[21] = Antiproliferative activity against BAEC assessed as DNA synthesis level after 24 hrs by thymidine incorporation assay; conditions: Bos taurus
Summary of the method: (§4)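 Cells kept at 37 °C, 5% CO2 with penicillin-streptomycin and 10% FBS. Adherent lines seeded at 2000 cells/well and left to recover overnight; Jurkat seeded at 5000 cells/well with no recovery period. Compound added in DMSO (0.1% final, vehicle-only control) at 0.001–100 nM over 10 wells. DNA synthesis read out after 24 h. Mean IC50 from at least 3 independent assays.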

HaCaT = experiment: Antiproliferative activity against human HaCaT cells assessed as DNA synthesis level after 24 hrs by thymidine incorporation assay; assay type: functional, cell-based; summary of the method: as §4

Compound: CC(/C=C/CCCO)=C\[C@@H]1Cc2nc(cs2)[C@@H](C)C[C@@H](NC(=O)OC(C)(C)C)CC(=O)O[C@@H](C)C/C(C)=C/C=C\C(=O)O1
- IC50 (Jurkat [1]): > 1000 nM

Compound: C/C(Br)=C\[C@@H]1Cc2nc(cs2)CCCCC(=O)O[C@@H](C)C/C(C)=C/C=CC(=O)O1
- Activity (Jurkat [2]): inactive
- Activity (SK-MEL-2 [3]): inactive
- Activity (HeLa [4]): inactive

Compound: CC(/C=C/C(C)=C/[C@@H]1Cc2nc(cs2)CCCCC(=O)O[C@@H](C)C/C(C)=C/C#CC(=O)O1)=C\CN1CCCC1
- Activity (Jurkat [2]): inactive
- Activity (SK-MEL-2 [3]): inactive
- Activity (HeLa [4]): inactive

Compound: CC(/C=C/C(C)=C/[C@@H]1Cc2nc(cs2)CCCCC(=O)O[C@@H](C)C/C(C)=C/C#CC(=O)O1)=C\CN(C)C
- inhibition (Oryctolagus cuniculus [5]): inactive
- inhibition (Oryctolagus cuniculus [6]): inactive
- Activity (Jurkat [2]): inactive
- Activity (SK-MEL-2 [3]): inactive
- Activity (HeLa [4]): inactive

Compound: C/C(Br)=C\[C@@H]1Cc2nc(cs2)CCCCC(=O)O[C@@H](C)C/C(C)=C/C#CC(=O)O1
- inhibition (Oryctolagus cuniculus [5]): inactive
- Activity (Jurkat [2]): inactive
- Activity (SK-MEL-2 [3]): inactive
- Activity (HeLa [4]): inactive

Compound: CC(/C=C/C(C)=C/[C@@H]1Cc2nc(cs2)CCCCC(=O)O[C@@H](C)C/C(C)=C/C=C/C(=O)O1)=C\CN(C)C
- Activity (Oryctolagus cuniculus [7]): 80%
- inhibition (Oryctolagus cuniculus [5]): inactive
- IC50 [8]: > 500 nM
- IC50 [9]: > 10000 nM
- IC50 (SK-MEL-2 [10]): 950 nM
- IC50 (HeLa [11]): 860 nM

Compound: CC(/C=C/C(C)=C/[C@@H]1Cc2nc(cs2)CCCCC(=O)O[C@@H](C)C/C(C)=C/C=C\C(=O)O1)=C\CN1CCOCC1
- t1/2 [12]: 0.89 h
- t1/2 [13]: 9.23 h
- t1/2 [14]: 17.8 h
- selectivity ratio [15]: 5
- selectivity ratio [16]: 5
- IC50 (MEF): > 2000 nM
- selectivity ratio [17]: 5
- IC50 (SK-MEL-2 [18]): 157 nM
- pKa [19]: 8.36
- inhibition (Oryctolagus cuniculus [5]): inactive
- IC50 [8]: 72.2 nM
- Activity (Jurkat [2]): inactive
- IC50 (SK-MEL-2 [10]): 320 nM
- IC50 (HeLa [11]): 430 nM
- Ratio IC50 (SK-MEL-2 [20]): 2

Compound: CC(/C=C/CCCO)=C\[C@@H]1Cc2nc(cs2)CCCCC(=O)O[C@@H](C)C/C(C)=C/C#CC(=O)O1
- inhibition (Oryctolagus cuniculus [5]): inactive
- Activity (Jurkat [2]): inactive
- Activity (SK-MEL-2 [3]): inactive
- Activity (HeLa [4]): inactive

Compound: COCCC/C=C/C(C)=C/[C@@H]1Cc2nc(cs2)CCCCC(=O)O[C@@H](C)C/C(C)=C/C=C\C(=O)O1
- inhibition (Oryctolagus cuniculus [5]): inactive
- inhibition (Oryctolagus cuniculus [6]): inactive
- Activity (Jurkat [2]): inactive
- Activity (SK-MEL-2 [3]): inactive
- Activity (HeLa [4]): inactive

Compound: CC(/C=C/CCCN(C)C)=C\[C@@H]1Cc2nc(cs2)[C@@H](C)C[C@@H](NC(=O)OC(C)(C)C)CC(=O)O[C@@H](C)C/C(C)=C/C=C\C(=O)O1
- IC50 (Jurkat [1]): 330 nM
- IC50 [21]: > 20 nM
- IC50 (HaCaT): > 100 nM

Compound: CC(Br)=C[C@@H]1Cc2nc(cs2)CCCCC(=O)O[C@@H](C)C/C(C)=C/C=C\C(=O)O1
- inhibition (Oryctolagus cuniculus [5]): inactive
- inhibition (Oryctolagus cuniculus [6]): inactive
- IC50 [9]: > 10000 nM
- IC50 (SK-MEL-2 [10]): > 10000 nM
- Activity (HeLa [4]): inactive

Compound: CC(/C=C/C=C/CO)=C\[C@@H]1Cc2nc(cs2)CCCCC(=O)O[C@@H](C)C/C(C)=C/C=C\C(=O)O1
- inhibition (Oryctolagus cuniculus [5]): inactive
- IC50 [8]: > 500 nM
- IC50 [9]: > 10000 nM
- IC50 (SK-MEL-2 [10]): > 5000 nM
- IC50 (HeLa [11]): > 5000 nM

Compound: COCCC/C=C/C(C)=C/[C@@H]1Cc2nc(cs2)[C@@H](C)C[C@@H](NC(=O)OC(C)(C)C)CC(=O)O[C@@H](C)C/C(C)=C/C=C\C(=O)O1
- IC50 (Jurkat [1]): > 1000 nM
